Active and inactive are the calls of the source. No rule for the calls is given here.
Biological target: Metabotropic glutamate receptor 5 (Rattus norvegicus) (UniProt P31424)
Experiment: [3H]methoxyPEPy displacement at rat mGlu5 – biochemical, HEK293A membranes, three-point Ki (AID 652191)
Settings: rmGlu5 HEK293A membranes
Summary of the method: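 probe or stimulus = 2 nM [3H]methoxyPEPy | system = rat mGlu5 HEK293A cell membranes | schedule = 1 h shaking incubation of membranes, radioligand and compound, room temperature | medium = HBSS with HEPES and probenecid, pH 7.4 | evaluation = radioligand displacement by compound | measured by = Filter-bound radioactivity by scintillation counting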

Sequence of Metabotropic glutamate receptor 5 (Rattus norvegicus) (P31424 whole entry, looked up): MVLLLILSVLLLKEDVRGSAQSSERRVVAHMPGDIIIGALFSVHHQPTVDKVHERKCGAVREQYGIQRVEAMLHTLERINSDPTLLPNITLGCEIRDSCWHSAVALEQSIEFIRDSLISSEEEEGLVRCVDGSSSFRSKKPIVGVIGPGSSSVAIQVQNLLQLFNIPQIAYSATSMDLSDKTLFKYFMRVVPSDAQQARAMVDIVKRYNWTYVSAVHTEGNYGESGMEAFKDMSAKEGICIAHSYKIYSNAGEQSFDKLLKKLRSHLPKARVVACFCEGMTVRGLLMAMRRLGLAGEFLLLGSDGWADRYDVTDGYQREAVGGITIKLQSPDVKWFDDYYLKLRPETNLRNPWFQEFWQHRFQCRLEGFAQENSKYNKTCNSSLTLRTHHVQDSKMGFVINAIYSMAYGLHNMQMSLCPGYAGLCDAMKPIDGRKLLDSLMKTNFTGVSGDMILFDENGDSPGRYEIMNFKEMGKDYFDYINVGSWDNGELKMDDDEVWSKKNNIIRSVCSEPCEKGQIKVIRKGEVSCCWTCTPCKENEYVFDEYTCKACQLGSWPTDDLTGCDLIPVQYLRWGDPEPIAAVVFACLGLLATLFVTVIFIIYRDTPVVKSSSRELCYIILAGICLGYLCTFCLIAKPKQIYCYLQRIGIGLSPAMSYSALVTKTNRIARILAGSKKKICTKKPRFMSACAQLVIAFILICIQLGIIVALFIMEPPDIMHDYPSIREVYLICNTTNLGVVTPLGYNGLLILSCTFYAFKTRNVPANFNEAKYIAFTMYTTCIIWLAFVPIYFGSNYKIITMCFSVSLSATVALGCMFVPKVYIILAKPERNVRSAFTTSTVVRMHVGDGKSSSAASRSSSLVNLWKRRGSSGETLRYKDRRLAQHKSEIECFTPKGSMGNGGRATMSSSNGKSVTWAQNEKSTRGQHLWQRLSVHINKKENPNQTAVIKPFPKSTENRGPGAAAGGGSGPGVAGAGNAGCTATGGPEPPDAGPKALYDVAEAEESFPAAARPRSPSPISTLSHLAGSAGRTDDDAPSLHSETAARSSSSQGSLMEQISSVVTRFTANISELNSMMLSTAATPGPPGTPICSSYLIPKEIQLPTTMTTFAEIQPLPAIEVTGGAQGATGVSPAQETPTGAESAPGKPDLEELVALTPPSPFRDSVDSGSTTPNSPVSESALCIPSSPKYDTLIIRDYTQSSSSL

| Compound | Ki |
| --- | --- |
| O=C(c1ccc(C#Cc2cccc(F)c2)nc1)N1CCC1 | inactive |
| O=C(c1ccc(C#Cc2cccc(F)c2)cn1)N1CC(F)C1 | 70 nM |
| O=C(c1ccc(C#Cc2cccc(F)c2)cc1)N1CCOCC1 | inactive |
| O=C(c1ccc(C#Cc2cccc(F)c2)cn1)N1CCCC1 | 20 nM |
| O=C(c1ccc(C#Cc2cccc(F)c2)cn1)N1CCC(F)(F)C1 | 10 nM |
| O=C(c1ccc(C#Cc2cccc(F)c2)cn1)N1CCOCC1 | 70 nM |
| O=C(c1ccc(C#Cc2cccc(F)c2)cn1)N1CCCCC1 | 10 nM |
| O=C(c1ccc(C#Cc2cccc(F)c2)cc1)N1CCC1 | 40 nM |
| O=C(c1ccc(C#Cc2cccc(F)c2)cn1)N1CC(O)(c2ccccc2)C1 | inactive |
| CNC(=O)c1ccc(C#Cc2cccc(F)c2)cn1 | inactive |

Next, values leading:

| Ki | Compound |
| --- | --- |
| 4.42 nM | O=C(c1ccc(C#Cc2cccc(F)c2)cn1)N1CCC(F)(F)CC1 |
| inactive | CNC(=O)c1ccc(C#Cc2cccc(F)c2)cc1 |
| inactive | O=C(c1ccc(C#Cc2cccc(F)c2)nc1)N1CCOCC1 |
| 10 nM | O=C(c1ccc(C#Cc2cccc(F)c2)cn1)N1CC2CC2C1 (stereo not drawn) |
| 40 nM | O=C(c1ccc(C#Cc2cccc(F)c2)cn1)N1CCC1 |
| 4.83 nM | CC1CCN1C(=O)c1ccc(C#Cc2cccc(F)c2)cn1 (stereo not drawn) |
| inactive | O=C(c1ccc(C#Cc2cccc(F)c2)cn1)N1CCC(O)CC1 |
| 3.82 nM | O=C(c1ccc(C#Cc2cccc(F)c2)cn1)N1CCCCCC1 |
